# ChEMBL document CHEMBL1136992, “Further studies at neuropeptide s position 5: discovery of novel neuropeptide S receptor antagonists” (J Med Chem, 2009)
# Active and inactive are the calls of the source. The calls are words filed in the database; no cut-off is given here. Square brackets hold non-standard residues; d marks the D form. Peptide text beside a SMILES is read from it. dTle = CC(C)(C)[C@@H](N)C(=O)O
# Tests used:
# Mu-type opioid receptor [1] = biological target: T1, Mu-type opioid receptor (Homo sapiens, UniProt P35372); experiment: Antagonist activity at human recombinant mu opioid receptor expressed in CHO cells coexpressing alphaqi5 assessed as inhibition of dermorphin-induced intracellular calcium mobilization; assay type: functional, cell-based
# Mu-type opioid receptor [2] = biological target: T1, Mu-type opioid receptor; experiment: Antagonist activity at human recombinant mu opioid receptor expressed in CHO cells coexpressing alphaqi5 assessed as inhibition of dermorphin-induced intracellular calcium mobilization at up to 10 uM; assay type: functional, cell-based
# In short: (§1)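 Calcium mobilization in human receptor cells. NK-1, B2 and UT recombinant in CHO. MOP, DOP, KOP and NOP in CHO cells carrying chimeric Gαqi5. Native PAR2 in A549 cells. […] Mean ± SEM of three experiments in duplicate.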
# [3] = biological target: T2, Neuropeptide S receptor (Mus musculus) (UniProt Q8BZP8); experiment: Agonist activity at mouse NPSR expressed in HEK293 cells up to 10 uM by calcium mobilization assay; assay type: functional, cell-based
# T2 sequence (whole entry): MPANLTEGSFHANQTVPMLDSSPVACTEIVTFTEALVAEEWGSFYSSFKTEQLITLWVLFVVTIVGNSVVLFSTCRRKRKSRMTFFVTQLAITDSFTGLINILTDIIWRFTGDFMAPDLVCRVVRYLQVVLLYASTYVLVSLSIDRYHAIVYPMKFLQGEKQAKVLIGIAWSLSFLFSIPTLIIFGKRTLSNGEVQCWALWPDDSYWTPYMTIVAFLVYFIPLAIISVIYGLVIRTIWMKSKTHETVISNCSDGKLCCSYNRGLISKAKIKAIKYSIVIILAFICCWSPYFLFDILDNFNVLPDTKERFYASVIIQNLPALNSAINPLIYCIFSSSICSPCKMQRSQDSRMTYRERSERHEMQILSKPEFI
# In short: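 HEK293 cells stably expressing mouse NPSR; intracellular calcium mobilization measured after peptide addition, concentration-response curves giving pEC50 and Emax as % over basal. Mean of at least four separate experiments performed in duplicate.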
# [4] = biological target: T2, Neuropeptide S receptor (Mus musculus); experiment: Antagonist activity at mouse NPSR expressed in HEK293 cells assessed as inhibition of NPS-induced response; assay type: functional, cell-based
# In short: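 HEK293 cells stably expressing mouse NPSR, calcium mobilization. Inhibition response curves to test peptides against 30 nM NPS, run at 37 °C with three up-and-down mixing cycles right after antagonist injection to aid diffusion. Mean of at least four separate experiments performed in duplicate.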
# [5] = biological target: T2, Neuropeptide S receptor (Mus musculus); experiment: Antagonist activity at mouse NPSR expressed in HEK293 cells assessed as inhibition of NPS-induced response by Schild analysis; assay type: functional, cell-based
# In short: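 Calcium mobilization in HEK293 cells stably expressing mouse NPSR, at 37 °C with three mixing cycles after antagonist injection. NPS concentration-response curves were run without and with antagonist at 0.1-10 µM, and pKB with 95% confidence limits was derived from the curve shifts. Mean ± SEM of four separate experiments in duplicate.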
# Urotensin-2 receptor = biological target: T3, Urotensin-2 receptor (Homo sapiens, UniProt Q9UKP6); experiment: Antagonist activity at human recombinant urotensin 2 receptor expressed in CHO cells assessed as inhibition of urotensin 2-induced intracellular calcium mobilization; assay type: functional, cell-based
# T3 sequence (Q9UKP6 whole entry): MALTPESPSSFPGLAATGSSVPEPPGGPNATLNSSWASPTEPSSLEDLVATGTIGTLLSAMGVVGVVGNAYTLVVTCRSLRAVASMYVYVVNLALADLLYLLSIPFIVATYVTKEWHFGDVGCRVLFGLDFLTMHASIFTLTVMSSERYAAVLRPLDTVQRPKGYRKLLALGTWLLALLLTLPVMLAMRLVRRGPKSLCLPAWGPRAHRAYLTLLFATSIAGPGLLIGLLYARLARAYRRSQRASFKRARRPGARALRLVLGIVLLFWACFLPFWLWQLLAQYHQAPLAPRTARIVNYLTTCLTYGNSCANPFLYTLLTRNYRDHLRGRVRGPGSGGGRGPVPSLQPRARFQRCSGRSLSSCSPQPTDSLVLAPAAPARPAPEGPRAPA
# [6] = biological target: T4, Kappa-type opioid receptor (Homo sapiens, UniProt P41145); experiment: Antagonist activity at human recombinant kappa opioid receptor expressed in CHO cells coexpressing alphaqi5 assessed as inhibition of dynorphin A-induced intracellular calcium mobilization; assay type: functional, cell-based
# In short: (§2)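 Calcium mobilization in human receptor cells. NK-1, B2 and UT recombinant in CHO. MOP, DOP, KOP and NOP in CHO cells carrying chimeric Gαqi5. Native PAR2 in A549 cells. Mean ± SEM of three experiments in duplicate.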
# [7] = biological target: T5, Delta-type opioid receptor (Homo sapiens, UniProt P41143); experiment: Antagonist activity at human recombinant delta opioid receptor expressed in CHO cells coexpressing alphaqi5 assessed as inhibition of DPDPE-induced intracellular calcium mobilization; assay type: functional, cell-based; in short: as §2
# [8] = biological target: T6, B2 bradykinin receptor (Homo sapiens) (UniProt P30411); experiment: Antagonist activity at human recombinant bradykinin 2 receptor expressed in CHO cells assessed as inhibition of bradykinin-induced intracellular calcium mobilization at up to 10 uM; assay type: functional, cell-based; in short: as §1
# T6 sequence (whole entry): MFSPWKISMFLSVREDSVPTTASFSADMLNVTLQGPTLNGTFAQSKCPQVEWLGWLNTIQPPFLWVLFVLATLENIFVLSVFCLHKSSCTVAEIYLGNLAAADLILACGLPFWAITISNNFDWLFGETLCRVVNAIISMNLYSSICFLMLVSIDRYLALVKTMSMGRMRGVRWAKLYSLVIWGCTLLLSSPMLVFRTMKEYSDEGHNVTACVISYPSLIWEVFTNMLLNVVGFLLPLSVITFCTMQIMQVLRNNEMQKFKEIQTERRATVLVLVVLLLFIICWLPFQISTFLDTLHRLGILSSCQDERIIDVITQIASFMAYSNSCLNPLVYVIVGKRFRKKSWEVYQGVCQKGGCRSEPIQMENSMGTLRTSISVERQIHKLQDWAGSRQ
# [9] = biological target: T4, Kappa-type opioid receptor; experiment: Antagonist activity at human recombinant kappa opioid receptor expressed in CHO cells coexpressing alphaqi5 assessed as inhibition of dynorphin A-induced intracellular calcium mobilization at up to 10 uM; assay type: functional, cell-based; in short: as §1
# Nociceptin receptor = Nociceptin receptor (Homo sapiens, UniProt P41146); experiment: Antagonist activity at human recombinant NOP receptor expressed in CHO cells coexpressing alphaqi5 assessed as inhibition of N/OFQ-induced intracellular calcium mobilization; assay type: functional, cell-based
# [10] = biological target: T5, Delta-type opioid receptor; experiment: Antagonist activity at human recombinant delta opioid receptor expressed in CHO cells coexpressing alphaqi5 assessed as inhibition of DPDPE-induced intracellular calcium mobilization at up to 10 uM; assay type: functional, cell-based; in short: as §2
# [11] = biological target: T2, Neuropeptide S receptor (Mus musculus); experiment: Antagonist activity at mouse NPSR expressed in HEK293 cells assessed as inhibition of NPS-induced increase in intracellular calcium mobilization by Schild analysis at room temperature; assay type: functional, cell-based
# In short: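 Schild-type experiment in HEK293 cells expressing mouse NPSR by calcium mobilization, using NPS concentration-response curves with added antagonist, run under the earlier conditions without 37 °C and without post-injection mixing.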
# [12] = biological target: T7, Proteinase-activated receptor 2 (Homo sapiens, UniProt P55085); experiment: Antagonist activity at human recombinant PAR2 expressed in A549 cells assessed as inhibition of SLIGKV-NH2-induced intracellular calcium mobilization; assay type: functional, cell-based
# T7 sequence (P55085 whole entry): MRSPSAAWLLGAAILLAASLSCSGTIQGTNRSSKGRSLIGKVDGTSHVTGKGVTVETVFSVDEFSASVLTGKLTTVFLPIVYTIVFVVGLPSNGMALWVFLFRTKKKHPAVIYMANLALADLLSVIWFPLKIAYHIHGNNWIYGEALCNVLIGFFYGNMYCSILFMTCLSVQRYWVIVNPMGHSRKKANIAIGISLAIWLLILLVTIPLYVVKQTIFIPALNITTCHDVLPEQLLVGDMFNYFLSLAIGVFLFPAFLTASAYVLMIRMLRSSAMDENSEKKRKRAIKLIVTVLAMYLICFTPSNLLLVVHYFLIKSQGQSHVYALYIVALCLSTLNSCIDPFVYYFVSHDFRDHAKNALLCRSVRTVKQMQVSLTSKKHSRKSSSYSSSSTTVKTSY
# B2 bradykinin receptor = biological target: T8, B2 bradykinin receptor (Homo sapiens, UniProt P30411); experiment: Antagonist activity at human recombinant bradykinin 2 receptor expressed in CHO cells assessed as inhibition of bradykinin-induced intracellular calcium mobilization; assay type: functional, cell-based; in short: as §2
# T8 sequence (P30411 whole entry): T6 sequence (whole entry)
# [13] = biological target: Proteinase-activated receptor 2 (Homo sapiens) (UniProt P55085); experiment: Antagonist activity at human recombinant PAR2 expressed in A549 cells assessed as inhibition of SLIGKV-NH2-induced intracellular calcium mobilization at up to 10 uM; assay type: functional, cell-based
# Substance-P receptor = Substance-P receptor (Homo sapiens, UniProt P25103); experiment: Antagonist activity at human recombinant NK1 receptor expressed in CHO cells assessed as inhibition of substance P-induced intracellular calcium mobilization
# Chain of Substance-P receptor (P25103 whole entry): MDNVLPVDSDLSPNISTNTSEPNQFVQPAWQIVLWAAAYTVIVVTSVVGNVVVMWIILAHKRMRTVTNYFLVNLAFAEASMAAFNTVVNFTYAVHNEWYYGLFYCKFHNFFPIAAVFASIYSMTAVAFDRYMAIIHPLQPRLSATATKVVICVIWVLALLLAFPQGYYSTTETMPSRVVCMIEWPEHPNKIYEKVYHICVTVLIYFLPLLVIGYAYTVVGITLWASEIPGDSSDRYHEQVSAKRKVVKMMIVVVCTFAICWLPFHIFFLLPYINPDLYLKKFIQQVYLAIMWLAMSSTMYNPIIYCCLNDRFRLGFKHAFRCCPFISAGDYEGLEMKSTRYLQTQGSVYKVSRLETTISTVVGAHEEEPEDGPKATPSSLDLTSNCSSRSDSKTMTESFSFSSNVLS
# T4 sequence (P41145 whole entry): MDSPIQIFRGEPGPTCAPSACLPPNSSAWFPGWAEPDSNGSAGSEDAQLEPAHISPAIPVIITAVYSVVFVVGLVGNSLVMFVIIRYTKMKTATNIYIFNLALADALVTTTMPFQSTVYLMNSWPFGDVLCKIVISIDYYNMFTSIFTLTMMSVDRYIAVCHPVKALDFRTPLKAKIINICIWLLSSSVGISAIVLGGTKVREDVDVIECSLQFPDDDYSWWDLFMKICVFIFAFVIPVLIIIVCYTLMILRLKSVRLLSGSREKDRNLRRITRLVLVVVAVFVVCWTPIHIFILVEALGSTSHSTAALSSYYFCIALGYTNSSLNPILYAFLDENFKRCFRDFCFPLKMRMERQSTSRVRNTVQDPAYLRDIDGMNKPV
# T5 sequence (P41143 whole entry): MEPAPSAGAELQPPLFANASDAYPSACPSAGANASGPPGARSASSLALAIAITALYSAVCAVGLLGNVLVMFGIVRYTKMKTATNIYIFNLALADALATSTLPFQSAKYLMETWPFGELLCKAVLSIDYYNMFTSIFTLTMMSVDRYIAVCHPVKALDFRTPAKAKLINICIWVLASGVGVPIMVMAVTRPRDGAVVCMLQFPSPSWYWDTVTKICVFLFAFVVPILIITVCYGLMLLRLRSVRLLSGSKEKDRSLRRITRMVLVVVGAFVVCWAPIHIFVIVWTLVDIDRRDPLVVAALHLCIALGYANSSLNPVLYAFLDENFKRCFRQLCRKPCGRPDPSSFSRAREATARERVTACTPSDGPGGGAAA
# T1 sequence (P35372 whole entry): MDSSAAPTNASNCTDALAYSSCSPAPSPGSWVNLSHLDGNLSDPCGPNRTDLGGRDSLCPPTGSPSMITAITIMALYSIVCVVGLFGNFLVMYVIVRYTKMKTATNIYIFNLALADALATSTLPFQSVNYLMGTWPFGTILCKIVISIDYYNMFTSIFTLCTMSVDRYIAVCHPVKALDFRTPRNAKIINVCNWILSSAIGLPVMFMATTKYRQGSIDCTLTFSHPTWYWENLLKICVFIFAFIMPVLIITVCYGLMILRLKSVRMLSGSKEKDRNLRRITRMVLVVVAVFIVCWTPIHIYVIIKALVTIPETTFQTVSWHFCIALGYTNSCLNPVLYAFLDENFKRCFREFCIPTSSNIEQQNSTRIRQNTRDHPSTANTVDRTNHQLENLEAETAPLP
# Chain of Nociceptin receptor (P41146 whole entry): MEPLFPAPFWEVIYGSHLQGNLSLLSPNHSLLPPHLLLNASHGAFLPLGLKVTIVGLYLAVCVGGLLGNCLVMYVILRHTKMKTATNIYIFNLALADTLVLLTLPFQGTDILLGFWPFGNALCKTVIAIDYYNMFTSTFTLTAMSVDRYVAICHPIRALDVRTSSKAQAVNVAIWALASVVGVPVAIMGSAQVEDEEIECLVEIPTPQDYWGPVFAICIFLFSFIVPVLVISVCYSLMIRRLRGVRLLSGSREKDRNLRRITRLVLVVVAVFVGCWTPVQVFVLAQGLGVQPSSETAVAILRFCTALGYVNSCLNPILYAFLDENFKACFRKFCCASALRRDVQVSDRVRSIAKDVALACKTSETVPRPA
smiles,measurement,setting,value
CSCC[C@H](NC(=O)CNC(=O)[C@@H](NC(=O)CNC(=O)[C@@H](NC(=O)[C@H](NC(=O)[C@H](CC(N)=O)NC(=O)[C@H](CCCNC(=N)N)NC(=O)[C@H](Cc1ccccc1)NC(=O)[C@@H](N)CO)C(C)(C)C)C(C)C)[C@@H](C)O)C(=O)N[C@@H](CCCCN)C(=O)N[C@@H](CCCCN)C(=O)N[C@H](C(=O)N[C@@H](CO)C(=O)N[C@@H](Cc1ccccc1)C(=O)N[C@@H](CCC(N)=O)C(=O)N[C@@H](CCCNC(=N)N)C(=O)N[C@@H](C)C(=O)N[C@@H](CCCCN)C(=O)N[C@@H](CO)C(=O)O)[C@@H](C)O (H-SFRN[dTle]VGTGMKKTSFQRAKS-OH),EC50,Mu-type opioid receptor [1],11 nM
same,Emax,Mu-type opioid receptor [2],186%
same,Emax,[3],inactive
same,pKb,[4],7.06
same,Activity,[5],Dose-dependent effect
same,EC50,Urotensin-2 receptor,3.47 nM
same,EC50,[6],2.34 nM
same,EC50,[7],1.95 nM
same,Emax,[8],115%
same,Emax,[9],139%
same,EC50,Nociceptin receptor,0.282 nM
same,Emax,[10],177%
same,Emax,[11],< 50%
same,EC50,[12],31600 nM
same,EC50,B2 bradykinin receptor,0.0339 nM
same,Emax,[13],445%
same,EC50,Substance-P receptor,0.049 nM
